Measurements taken from ChEMBL document CHEMBL1156815, “Synthesis and opioid activity of enantiomeric N-substituted 2,3,4,4a,5,6,7,7a-octahydro-1H-benzofuro[3,2-e]isoquinolines” (J Med Chem, 2010).

How the values were obtained:
[1] = Displacement of [3H]di-O-tolyguanidine from sigma2 receptor in rat brain homogenate; type: tissue-based
[2] = molecular target: T1, Kappa-type opioid receptor (Homo sapiens, UniProt P41145); conditions: CHO
[3] = Binding affinity to sigma receptor
[4] = molecular target: T1, Kappa-type opioid receptor; assay: biochemical; type: cell-based, CHO
[5] = molecular target: T2, Delta-type opioid receptor (Homo sapiens, UniProt P41143); assay: Displacement of [125I]OXY from human delta opioid receptor expressed in CHO cells; type: cell-based
T2 sequence (P41143 whole entry): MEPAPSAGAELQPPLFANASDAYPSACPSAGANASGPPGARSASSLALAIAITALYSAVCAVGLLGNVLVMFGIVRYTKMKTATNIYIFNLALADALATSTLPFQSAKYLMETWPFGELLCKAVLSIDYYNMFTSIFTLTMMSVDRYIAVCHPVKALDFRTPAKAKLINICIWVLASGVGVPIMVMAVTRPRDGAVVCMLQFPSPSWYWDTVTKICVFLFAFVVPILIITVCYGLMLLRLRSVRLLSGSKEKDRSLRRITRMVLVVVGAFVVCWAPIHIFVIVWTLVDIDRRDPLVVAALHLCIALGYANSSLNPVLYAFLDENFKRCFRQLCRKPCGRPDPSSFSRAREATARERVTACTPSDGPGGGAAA

[6] = molecular target: Sigma non-opioid intracellular receptor 1 (Rattus norvegicus, UniProt Q9R0C9); assay: Displacement of [3H](+)-pentazocine from sigma1 receptor in rat brain homogenate; type: tissue-based
Sigma non-opioid intracellular receptor 1, sequence (Q9R0C9 whole entry): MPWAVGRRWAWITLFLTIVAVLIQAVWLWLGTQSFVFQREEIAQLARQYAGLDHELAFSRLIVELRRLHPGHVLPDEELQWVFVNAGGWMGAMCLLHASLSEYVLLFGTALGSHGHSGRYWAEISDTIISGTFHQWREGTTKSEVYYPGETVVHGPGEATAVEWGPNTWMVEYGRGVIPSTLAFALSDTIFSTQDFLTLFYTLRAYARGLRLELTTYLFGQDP
Method in brief: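 Rat brain homogenate binding. Nonspecific binding defined with haloperidol. Means ± SEM from replicate assays.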

Mu-type opioid receptor [7] = molecular target: T3, Mu-type opioid receptor (Homo sapiens, UniProt P35372); assay: biochemical; type: cell-based, CHO
T3 sequence (P35372 whole entry): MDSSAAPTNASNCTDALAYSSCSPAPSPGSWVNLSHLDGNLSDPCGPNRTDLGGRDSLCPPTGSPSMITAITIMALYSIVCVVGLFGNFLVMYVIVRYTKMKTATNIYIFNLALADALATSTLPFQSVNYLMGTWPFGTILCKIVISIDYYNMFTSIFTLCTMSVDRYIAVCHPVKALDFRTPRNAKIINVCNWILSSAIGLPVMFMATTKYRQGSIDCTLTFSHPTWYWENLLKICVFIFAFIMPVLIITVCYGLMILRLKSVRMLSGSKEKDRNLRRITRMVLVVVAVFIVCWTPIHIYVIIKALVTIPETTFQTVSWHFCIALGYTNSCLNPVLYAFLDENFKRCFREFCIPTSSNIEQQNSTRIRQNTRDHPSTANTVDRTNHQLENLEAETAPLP

Rattus norvegicus = species on record: Rattus norvegicus; assay: Selectivity index, ratio of Ki for rat brain sigma2 receptor to Ki for rat brain sigma1 receptor
Homo sapiens [8] = species on record: Homo sapiens; assay: Selectivity index, ratio of Ki for human kappa opioid receptor to human mu opioid receptor
Homo sapiens [9] = species on record: Homo sapiens; assay: Selectivity index, ratio of Ki for human delta opioid receptor to human mu opioid receptor
[10] = molecular target: T1, Kappa-type opioid receptor; conditions: CHO; remark: listed apart in the source
Mu-type opioid receptor [11] = molecular target: T3, Mu-type opioid receptor; conditions: CHO
[12] = molecular target: T2, Delta-type opioid receptor; assay: Binding affinity to human delta opioid receptor expressed in CHO cells; type: cell-based
Mu-type opioid receptor [13] = molecular target: T3, Mu-type opioid receptor; assay: Binding affinity to human mu opioid receptor expressed in CHO cells; type: cell-based
Mu-type opioid receptor [14] = molecular target: T3, Mu-type opioid receptor; conditions: CHO; remark: listed apart in the source
[15] = molecular target: T2, Delta-type opioid receptor; conditions: CHO
[16] = molecular target: T2, Delta-type opioid receptor; assay: Agonist activity at human delta opioid receptor expressed in CHO cells assessed as stimulation of [35S]GTPgammaS binding relative to 500 nM SNC80; type: functional, cell-based
Method in brief: (§1)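 [35S]GTPgammaS binding stimulation at the delta receptor, n = 3, reported with SD.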

[17] = molecular target: T2, Delta-type opioid receptor; assay: Agonist activity at human delta opioid receptor expressed in CHO cells assessed as stimulation of [35S]GTPgammaS binding; type: functional, cell-based; method in brief: as §1

T1 sequence (P41145 whole entry): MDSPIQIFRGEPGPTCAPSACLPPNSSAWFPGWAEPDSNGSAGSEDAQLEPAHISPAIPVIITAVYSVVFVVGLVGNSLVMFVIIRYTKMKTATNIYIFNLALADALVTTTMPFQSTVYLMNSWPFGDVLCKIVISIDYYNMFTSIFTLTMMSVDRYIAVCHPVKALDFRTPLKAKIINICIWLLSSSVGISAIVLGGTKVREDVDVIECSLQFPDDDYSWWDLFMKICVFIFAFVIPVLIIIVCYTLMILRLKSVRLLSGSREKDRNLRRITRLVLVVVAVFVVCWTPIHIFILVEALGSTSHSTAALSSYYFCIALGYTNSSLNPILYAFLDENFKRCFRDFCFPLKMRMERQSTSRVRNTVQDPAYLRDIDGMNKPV

SMILES | Ki [1] [nM] | Ki [4] [nM] | Ki [5] [nM] | Ki [6] [nM] | Ki (Mu-type opioid receptor [7]) [nM] | Ratio Ki (Homo sapiens [8]) | other results
CC(C)=CCN1CC[C@@]2(C)c3cc(O)ccc3C[C@@H]1[C@@H]2C | 56 | – | – | – | – | – | –
C[C@@H](NC(=O)[C@@H](N)Cc1ccc(O)cc1)C(=O)NCC(=O)N(C)[C@@H](Cc1ccccc1)C(=O)NCCO | – | – | – | – | – | – | ED50 [2]: 8940 nM
Oc1cccc2c1O[C@H]1CCC[C@H]3CN(CC4CC4)CC[C@@]231 (racemic) | – | – | – | – | – | – | Ki [3]: 21 nM
CN1CC[C@]23c4cccc(O)c4O[C@H]2CCC[C@H]3C1 (stereo in doubt; (+)-1a) | – | 6900 | > 10000 | 2010 | – | – | –
Oc1cccc2c1O[C@H]1CCC[C@H]3CN(CC4CC4)CC[C@@]231 (stereo in doubt; (+)-1b) [listing 1 of 2 here] | 1030 | 699 | > 10000 | 201 | 1330 | – | –
Oc1cccc2c1O[C@H]1CCC[C@H]3CN(CC4CC4)CC[C@@]231 (stereo in doubt; (+)-1b) [listing 2 of 2 here] | – | – | – | – | – | 0.53 | Ratio Ki (Rattus norvegicus): 5.1
Oc1cccc2c1O[C@H]1CCC[C@H]3CN(CCc4ccccc4)CC[C@@]231 (stereo in doubt; (+)-1c) [listing 1 of 2 here] | 263 | 1240 | 5000 | 131 | 275 | – | –
Oc1cccc2c1O[C@H]1CCC[C@H]3CN(CCc4ccccc4)CC[C@@]231 (stereo in doubt; (+)-1c) [listing 2 of 2 here] | – | – | – | – | – | 4.5 | Ratio Ki (Homo sapiens [9]): 18; Ratio Ki (Rattus norvegicus): 2
COc1cccc2c1O[C@H]1CCC[C@H]3CN(C)CC[C@@]231 (stereo in doubt; (+)-3a) [listing 1 of 2 here] | > 10000 | 7230 | > 10000 | 658 | 7610 | – | –
COc1cccc2c1O[C@H]1CCC[C@H]3CN(C)CC[C@@]231 (stereo in doubt; (+)-3a) [listing 2 of 2 here] | – | – | – | – | – | 0.95 | Ratio Ki (Rattus norvegicus): > 15
COc1cccc2c1O[C@H]1CCC[C@H]3CN(CC4CC4)CC[C@@]231 (stereo in doubt; (+)-3b) [listing 1 of 2 here] | 4370 | > 10000 | > 10000 | 62 | > 10000 | – | –
COc1cccc2c1O[C@H]1CCC[C@H]3CN(CC4CC4)CC[C@@]231 (stereo in doubt; (+)-3b) [listing 2 of 2 here] | – | – | – | – | – | – | Ratio Ki (Rattus norvegicus): 71
COc1cccc2c1O[C@H]1CCC[C@H]3CN(CCc4ccccc4)CC[C@@]231 (stereo in doubt; (+)-3c) [listing 1 of 2 here] | 2550 | 1140 | 8390 | 278 | 145 | – | –
COc1cccc2c1O[C@H]1CCC[C@H]3CN(CCc4ccccc4)CC[C@@]231 (stereo in doubt; (+)-3c) [listing 2 of 2 here] | – | – | – | – | – | 7.9 | Ratio Ki (Homo sapiens [9]): 58; Ratio Ki (Rattus norvegicus): 9.2
COc1cccc2c1O[C@H]1CCC[C@@H]3CN(C)CC[C@@]231 (stereo in doubt; (+)-4) [listing 1 of 2 here] | – | 1850 | > 10000 | – | > 10000 | – | –
COc1cccc2c1O[C@H]1CCC[C@@H]3CN(C)CC[C@@]231 (stereo in doubt; (+)-4) [listing 2 of 2 here] | – | – | – | – | – | < 0.19 | –
CN1CC[C@]23c4cccc(O)c4O[C@H]2CCC[C@@H]3C1 (stereo in doubt; (+)-5) | – | – | – | – | – | – | Ki ([4]; cho): > 10000 nM; Ki ([5]; cho): > 10000 nM

SMILES | Ki [1] [nM] | Ki [4] [nM] | Ki [5] [nM] | Ki [6] [nM] | Ki (Mu-type opioid receptor [7]) [nM] | Ratio Ki (Homo sapiens [8]) | other results
CN1CC[C@]23c4cccc(O)c4O[C@H]2CCC[C@H]3C1 (stereo in doubt; (-)-1a) [listing 1 of 2 here] | > 10000 | 14 | 44 | > 10000 | – | – | –
CN1CC[C@]23c4cccc(O)c4O[C@H]2CCC[C@H]3C1 (stereo in doubt; (-)-1a) [listing 2 of 2 here] | – | – | – | – | – | – | Ke [10]: 80 nM; ED50 (Mu-type opioid receptor [11]): 19 nM
Oc1cccc2c1O[C@H]1CCC[C@H]3CN(CC4CC4)CC[C@@]231 (stereo in doubt; (-)-1b) [listing 1 of 2 here] | > 10000 | 0.1 | 2 | 399 | 0.08 | – | Kd [12]: 20 nM; Kd (Mu-type opioid receptor [13]): 0.22 nM
Oc1cccc2c1O[C@H]1CCC[C@H]3CN(CC4CC4)CC[C@@]231 (stereo in doubt; (-)-1b) [listing 2 of 2 here] | – | – | – | – | – | 1.3 | Ratio Ki (Homo sapiens [9]): 25; ED50 [2]: 2.3 nM; Ratio Ki (Rattus norvegicus): > 25; Ke (Mu-type opioid receptor [14]): 0.22 nM; Ke [15]: 20 nM
Oc1cccc2c1O[C@H]1CCC[C@H]3CN(CCc4ccccc4)CC[C@@]231 (stereo in doubt; (-)-1c) [listing 1 of 2 here] | 5380 | 15 | 6 | 239 | 0.3 | – | –
Oc1cccc2c1O[C@H]1CCC[C@H]3CN(CCc4ccccc4)CC[C@@]231 (stereo in doubt; (-)-1c) [listing 2 of 2 here] | – | – | – | – | – | 50 | Ratio Ki (Homo sapiens [9]): 20; Ratio Ki (Rattus norvegicus): 23; Emax [16]: 64%; Ke [10]: 130 nM; ED50 [17]: 148 nM; ED50 (Mu-type opioid receptor [11]): 10 nM
COc1cccc2c1O[C@H]1CCC[C@H]3CN(C)CC[C@@]231 (stereo in doubt; (-)-3a) [listing 1 of 2 here] | 7480 | 3470 | 9750 | > 10000 | 236 | – | –
COc1cccc2c1O[C@H]1CCC[C@H]3CN(C)CC[C@@]231 (stereo in doubt; (-)-3a) [listing 2 of 2 here] | – | – | – | – | – | 15 | Ratio Ki (Homo sapiens [9]): 41; Ratio Ki (Rattus norvegicus): < 0.7
COc1cccc2c1O[C@H]1CCC[C@H]3CN(CC4CC4)CC[C@@]231 (stereo in doubt; (-)-3b) [listing 1 of 2 here] | 3270 | 41 | 544 | 285 | 30 | – | –
COc1cccc2c1O[C@H]1CCC[C@H]3CN(CC4CC4)CC[C@@]231 (stereo in doubt; (-)-3b) [listing 2 of 2 here] | – | – | – | – | – | 1.4 | Ratio Ki (Homo sapiens [9]): 18; Ratio Ki (Rattus norvegicus): 11
COc1cccc2c1O[C@H]1CCC[C@H]3CN(CCc4ccccc4)CC[C@@]231 (stereo in doubt; (-)-3c) [listing 1 of 2 here] | 3270 | 1850 | 490 | 560 | 24 | – | –
COc1cccc2c1O[C@H]1CCC[C@H]3CN(CCc4ccccc4)CC[C@@]231 (stereo in doubt; (-)-3c) [listing 2 of 2 here] | – | – | – | – | – | 77 | Ratio Ki (Homo sapiens [9]): 20; Ratio Ki (Rattus norvegicus): 5.8
COc1cccc2c1O[C@H]1CCC[C@@H]3CN(C)CC[C@@]231 (stereo in doubt; (-)-4) [listing 1 of 2 here] | – | 565 | 1050 | – | 27 | – | –
COc1cccc2c1O[C@H]1CCC[C@@H]3CN(C)CC[C@@]231 (stereo in doubt; (-)-4) [listing 2 of 2 here] | – | – | – | – | – | 21 | Ratio Ki (Homo sapiens [9]): 39
CN1CC[C@]23c4cccc(O)c4O[C@H]2CCC[C@@H]3C1 (stereo in doubt; (-)-5) | – | > 10000 | > 10000 | – | – | – | –
CC(C)=CCN1CC[C@]2(C)c3cc(O)ccc3C[C@H]1[C@H]2C [(+)-PENTAZOCINE] | 1360 | – | – | – | – | – | –
C=CCN1CC[C@]23c4c5ccc(O)c4O[C@H]2C(=O)CC[C@@]3(O)[C@H]1C5 [NALOXONE] | > 10000 | – | – | – | – | – | –
